Data published in ChEMBL document CHEMBL1136801, “Cyclopropane-containing polyamine analogues are efficient growth inhibitors of a human prostate tumor xenograft in nude mice” (J Med Chem, 2003).

Key:
Mus musculus [1] = assay: Toxicity studies on male athymic NCr-nu mice administered ip daily for 5 consecutive days then rested for 10 days, and a second cycle of treatment also followed the q1d x 5 schedule; Death of all treated mice; type: organism-based; settings: in vivo, 240 h
DU-145 = assay: Growth inhibitory effect was assessed against the human prostate tumor cell line Du-145 using MTT assay; type: functional; settings: read-out: ID50 (the source's name)
Method in brief: (§1)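 Cells seeded at 500 per well and incubated overnight at 37 °C in humidified 95% air/5% CO2, then exposed to serially diluted drug for 6 days, each concentration in quadruplicate, with buffer controls. MTT (5 mg/mL solution) added for 4 h at 37 °C; lysed overnight at 37 °C in SDS/DMF buffer, pH 4.8; absorbance at 570 nm. ID50 is the concentration giving 50% growth inhibition.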

DuPro = assay: Growth inhibitory effect was assessed against the human prostate tumor cell line DuPro using MTT assay; type: functional; settings: read-out: ID50 (the source's name); method in brief: as §1
PC-3 = assay: Growth inhibitory effect was assessed against the human prostate tumor cell line PC-3 using MTT assay; type: functional; settings: read-out: ID50 (the source's name); method in brief: as §1
Mus musculus [2] = assay: Toxicity studies on male athymic NCr-nu mice administered ip daily for 5 consecutive days then rested for 10 days, and a second cycle of treatment also followed the q1d x 5 schedule; Two treatment-related deaths out of three animals; type: organism-based; settings: in vivo, 240 h
Mus musculus [3] = assay: Toxicity studies on male athymic NCr-nu mice administered ip daily for 5 consecutive days then rested for 10 days, and a second cycle of treatment also followed the q1d x 5 schedule; Death of all three mice; type: organism-based; settings: in vivo, 240 h
Mus musculus [4] = assay: (§2) Toxicity studies on male athymic NCr-nu mice administered ip daily for 5 consecutive days then rested for 10 days, and a second cycle of treatment also followed the q1d x 5 schedule; type: organism-based; settings: in vivo, 240 h
[5] = as §2; type: organism-based; settings: mouse, in vivo, read-out: Lethality

Structure (SMILES) | Lethal dose (Mus musculus [1]) | IC50 (DU-145) | IC50 (DuPro) | IC50 (PC-3) | Lethal dose (Mus musculus [2]) | Lethal dose (Mus musculus [3]) | Lethal dose (Mus musculus [4]) | mortality at 240 h [5]
CCNCC1CC1CNCC1CC1CNCC1CC1CNCC.Cl (stereo not given) | 75 mg/kg | 0.08 µM | 0.63 µM | > 31.5 µM |  |  |  | 
CCNCCCCNCC1CC1CNCCCCNCC1CC1CNCCCCNCC.Cl (stereo not given) |  | 0.12 µM | 0.38 µM | > 31.2 µM | 25 mg/kg |  |  | 
CCNCC1CC1CNCCCCNCC1CC1CNCC.Cl (stereo not given) |  | 0.06 µM | 0.26 µM | > 31.2 µM |  | 75 mg/kg |  | 
CCNCCCCNCC1CC1CNCCCCNCCCCNCC1CC1CNCCCCNCCCCNCC1CC1CNCCCCNCC.Cl (stereo not given) |  | 0.22 µM | 0.2 µM | 0.3 µM |  |  | 25 mg/kg | 
CCNCCCCNCCCCNCCCCNCCCCNCC1CC1CNCCCCNCCCCNCCCCNCCCCNCC (stereo not given) |  | 0.2 µM | 0.34 µM | 0.4 µM |  |  |  | 100%
